Here are results for 17 compounds from ChEMBL document CHEMBL1135577, “Synthesis and biological evaluation of structurally highly modified analogues of the antimitotic natural product curacin A” (J Med Chem, 2002).

Test [1] has as its system A2780. The test is described as follows: Tested for colchicine binding inhibition, using human ovarian cancer cell lines (at 5 uM ). The test is classed as functional. The essentials:
(§1)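 [3H]colchicine (5 μM) was incubated with 1 μM tubulin and agent (1-250 μM) or DMSO vehicle (5% v/v) at 30 °C for 15 min or 37 °C for 10 min, in 1 M monosodium glutamate, 0.1 M glucose-1-phosphate, 1 mM MgCl2, 1 mM GTP and 0.5 mg/mL BSA. Samples were filtered through DEAE-cellulose and counted by scintillation. Values are means (N = 9 over four concentrations) ± SD.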

The next test concerns the target Tubulin (Bos taurus). The test can be described thus: Inhibition of tubulin polymerization of purified bovine brain tubulin.
Test [2] concerns MCF7. The test is described as follows: Tested for 50% growth inhibitory concentration by using MCF-7 cell lines. The test is classed as functional. The following applies: Homo sapiens. The essentials:
(§2)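 Cultured human tumor cells were seeded at 500-2000 cells/well, allowed to attach for 48 h, then exposed continuously for 48 h to DMSO vehicle or agent at five concentrations (e.g., 50-0.08 μM, 10-0.016 μM or 1-0.0016 μM series), each in quadruplicate. A time-zero plate was included. Cell number was read by MTS/phenazine methanesulfonate at A490-A630. Values are means (N = 4 over 10 concentrations) ± SD.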

Test [3] relates to PC-3. The test is described as follows: 50% Growth inhibitory concentration by using PC -3 human prostate carcinoma cell lines (48h continuous exposure). The class given is functional. The following applies: PC-3, 48 h. The gist of the method: as §2
The test system of test [4] is 2008. The test is described as follows: 50% Growth inhibitory concentration( GI 50 ) by using 2008 human ovarian carcinoma cell lines. The class given is functional. The essentials: as §2
In test [5] the test system is A2780. The test can be described thus: Compound was tested for Tubulin polymerization inhibition by using human ovarian cancer cell lines. The test is classed as functional. The essentials:
(§3)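 Tubulin (10 μM final, 1 mg/mL) was preincubated with agent in DMSO (4% v/v final) and 0.8 M monosodium glutamate for 15 min at 30 °C, then cooled to 0 °C and GTP (0.4 mM final) added. Turbidity at 350 nm was followed for 20 min at 30 °C. […] Values are averages of two determinations.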

For test [6], the system named is MCF7. The test is described as follows: Compound was tested for 50% Growth Inhibitory concentration against MCF-7 cell lines. The class given is functional. The following applies: Homo sapiens. The gist of the method: (§4)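 Cells (500–2000/well) attached and grew for 48 h, then received DMSO vehicle or agent at five-point 5-fold dilutions (from 50, 10 or 1 μM top) for 48 h, continuous exposure. A time-zero plate was included, and each concentration was run in quadruplicate. Cell number was read by MTS/phenazine methanesulfonate, A490 minus A630. Values are means (N = 4 over 10 concentrations) ± SD.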

Test [7] deals with A2780. The test is described as follows: Percent of Tubulin polymerization inhibition by using human ovarian cancer cell lines at a concentration of 5 uM. The class given is functional. The essentials: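 Purified tubulin (10 μM final, 1 mg/mL) was preincubated 15 min at 30 °C with agent in DMSO (4% v/v final) and 0.8 M monosodium glutamate. Samples were chilled to 0 °C, and GTP was added (0.4 mM final). Turbidity at 350 nm was followed for 20 min after a rapid rise to 30 °C. Inhibition was scaled between vehicle without GTP (100%) and GTP plus vehicle (0%). Values are averages of two determinations.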

Test [8] relates to A2780. The test is described as follows: Colchicine Binding Inhibition ( CBI ) by using human ovarian cancer cell lines at 5 uM, (values are mean of 9 over 4 concentrations +/- SD). The class given is functional. The gist of the method: (§5)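 [3H]-colchicine (5 μM, 2.3 TBq/mmol) and test agent (1–250 μM) or DMSO vehicle (5% v/v) were incubated with 1 μM purified tubulin at 30 °C for 15 min. The medium held 1 M monosodium glutamate, 0.1 M glucose-1-phosphate, 1 mM MgCl2, 1 mM GTP and 0.5 mg/mL BSA. Samples were filtered through DEAE-cellulose stacks, and […] was counted by scintillation. Values are means (N = 9 over four concentrations) ± SD.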

The subject of test [9] is A2780. The test can be described thus: Compound tested for colchicine Binding Inhibition by using human ovarian cancer cell line (at 5 uM ). The test is classed as functional. The gist of the method: as §5
Test [10] deals with MDA-MB-231. The test can be described thus: Compound was tested for 50% Growth Inhibitory concentration by using MDA - MB231 human breast carcinoma cell lines. The test is classed as functional. The essentials: as §4
Test [11] relates to A2780. The test can be described thus: Compound was tested for colchicine Binding Inhibition by using human ovarian carcinoma cell line (at 5 uM ). The test is classed as functional. The essentials: as §1
In test [12] the test system is MDA-MB-231. The test is described as follows: Compound was tested for 50% Growth Inhibitory concentration by using MDA-MB-231 cell lines. The class given is functional. The following applies: Homo sapiens. The essentials:
as §2

Test [13] deals with PC-3. The test can be described thus: Compound was tested for 50% growth inhibitory concentration by using human prostate carcinoma cell lines (PC -3). The class given is functional. The essentials: as §2
Test [14] deals with A2780. The test can be described thus: Compound was tested for Tubulin polymerization inhibition by using human ovarian carcinoma cell lines. The test is classed as functional. The gist of the method: as §3
Test [15] has as its system 2008. The test is described as follows: Compound was tested for 50% growth inhibitory concentration by using human ovarian carcinoma cell lines (2008). The class given is functional. The gist of the method: as §2
In test [16] the test system is A2780. The test can be described thus: Compound was tested for Tubulin polymerization inhibition by using human ovarian carcinoma cell lines.;NA means not active. The test is classed as functional, cell-based. The gist of the method:
as §3

The test system of test [17] is A2780. The test is described as follows: Compound was tested for colchicine binding inhibition by using human ovarian carcinoma cell lines (at 5 uM );NA means not active. The class given is functional, cell-based. The gist of the method:
as §1

Activity calls are given as the source filed them. The rule behind the calls is not given here.

For orientation: inhibition means the percentage by which the read-out fell short of the control. A higher inhibition goes with a strong effect. In general, IC50 refers to the point on the concentration scale where inhibition reaches its midpoint. Higher therefore signals a need for much substance. By GI50 is commonly meant the concentration giving 50% growth inhibition. A low value points to more potent growth inhibition. Take `C=CC[C@@H](CC/C(C)=C/C=C/CC/C=C\[C@@H]1CSC([C@@H]2C[C@@H]2C)=N1)OCC(F)(F)C(F)(F)C(F)(F)F`: the inhibition at 5 µM with A2780 [1] is 12%. At Tubulin (Bos taurus), this compound registered an IC50 of 5.4 µM. For the same compound, the GI50 with MCF7 [2] is greater than 10 µM.

`C=CC[C@@H](CC/C(C)=C/C=C/CC/C=C\c1csc(C(C)(C)C)n1)OC`: the concentration for 50% growth inhibition (GI50) in the test with PC-3 [3] came to 0.24 µM; with 2008 [4] it was 0.3 µM. The same compound gave an inhibition at 5 µM with A2780 [1] of 38%. The compound also displayed a TPI with A2780 [5] of 100%.

As for `C=CC[C@H](CC/C(C)=C/C=C/CC/C=C\[C@@H]1CSC([C@@H]2C[C@@H]2C)=N1)OC`, in the test with A2780 [1], the inhibition at 5 µM was found to be 56%. At Tubulin (Bos taurus), this compound displayed a concentration for half-maximal inhibition (IC50) of 0.67 µM. This compound also gave a 50% growth inhibitory concentration (GI50) in the test with MCF7 [2] of 0.18 µM.

For `C=CC[C@@H](CC/C(C)=C/C=C/CC/C=C\[C@@H]1CSC([C@@H]2C[C@@H]2C)=N1)OC` [CURACIN A], the GI50 in the test on PC-3 [3] stood at 0.05 µM; in the test on MCF7 [6] it was 0.04 µM; in the test with 2008 [4] it was 0.035 µM; with MDA-MB-231 [10] it was 0.096 µM. For the same compound, in the test on A2780 [7], the TPI is given as 98%. Also, the values for the inhibition at 5 µM with A2780 [8] and with A2780 [9] were 78% and 94%, respectively. It took 0.72 µM to reach half-maximal inhibition on Tubulin (Bos taurus) (IC50).

Compound `COc1cc(/C=N\OC[C@H]2C[C@@H]2C2C[C@]2(C)CCC(O)c2cccs2)cc(OC)c1OC` (stereo partly specified) registered an inhibition at 5 µM in the test with A2780 [11] of less than 10%. For the same compound, the figures for the concentration for 50% growth inhibition (GI50) with MDA-MB-231 [12], in the test on PC-3 [13] and in the test with 2008 [15] were 0.98 µM, 1.2 µM and 9.9 µM, respectively. In the test with A2780 [14], the TPI is listed as 26%.

Consider `COc1cc(/C=C/CC/C=C/C=C(\C)CCC(O)c2cccs2)cc(OC)c1OC` (stereo unspecified), for which the concentration for 50% growth inhibition (GI50) with PC-3 [3] was found to be 35 µM; with 2008 [4] it was 21 µM. For the same compound, the inhibition at 5 µM in the test on A2780 [1] is less than 10%. The TPI in the test with A2780 [5] came to 25%.

At Tubulin (Bos taurus), `CC(C)=C/C=C/CC/C=C\[C@@H]1CSC([C@@H]2C[C@@H]2C)=N1` had an IC50 greater than 50 µM.

In the test with A2780 [1], `C=CCC1(CC/C(C)=C/C=C/CC/C=C\[C@@H]2CSC([C@@H]3C[C@@H]3C)=N2)OCCO1` yielded an inhibition at 5 µM of 92%. In addition, the IC50 on Tubulin (Bos taurus) was determined as 0.78 µM. Besides, growth in the test on MCF7 [2] was halved (GI50) at 0.03 µM.

In turn, `CCCCCCCCCCCC/C=C\[C@@H]1CSC([C@@H]2C[C@@H]2C)=N1` gave a concentration for half-maximal inhibition (IC50) at Tubulin (Bos taurus) greater than 50 µM.

In the test with A2780 [1], `C=CC[C@@H](CC/C(C)=C/C=C\CC/C=C\[C@@H]1CSC([C@@H]2C[C@@H]2C)=N1)OC` [CURACIN B] returned an inhibition at 5 µM of 56%. On Tubulin (Bos taurus), this compound yielded an IC50 of 0.82 µM. Besides, the GI50 in the test on MCF7 [2] is 0.32 µM.

In turn, `C=CC[C@@H](CC/C(C)=C/C=C/CC/C=C\c1csc([C@@H]2C[C@@H]2C)n1)OC` displayed an inhibition at 5 µM in the test with A2780 [1] of 74%. In addition, half-maximal inhibition at Tubulin (Bos taurus) (IC50) required 0.74 µM. Besides, growth in the test on MCF7 [2] was halved (GI50) at 0.3 µM.

Compound `COc1cc(/C=C\CC/C=C/C=C(\C)CCC(O)c2cccs2)cc(OC)c1OC` (stereo unspecified) returned a GI50 in the test with 2008 [4] of 0.28 µM. This compound also had an inhibition at 5 µM with A2780 [1] of 39%. This compound yielded a TPI in the test on A2780 [5] greater than 95%.

For the compound `C=CC[C@@H](CC/C(C)=C/C=C/CCCO)OC`, the inhibition at 5 µM in the test on A2780 [1] was found to be 0%. Further, the IC50 on Tubulin (Bos taurus) is greater than 80 µM. This compound registered a GI50 in the test with MCF7 [2] greater than 10 µM.

Regarding `C=CC[C@@H](CC/C(C)=C/C=C/CC/C=C\[C@@H]1COC(C(C)(C)C)=N1)OC`, the 50% growth inhibitory concentration (GI50) in the test with PC-3 [3] is 6.2 µM; in the test with 2008 [4] it was 0.45 µM. Moreover, the inhibition at 5 µM in the test on A2780 [1] is less than 10%. In the test with A2780 [5], this compound came in with a TPI of 0%.

`C=CC[C@H](O)CC/C(C)=C/C=C/CC/C=C\C1CSC([C@@H]2C[C@@H]2C)=N1` (stereo partly specified) registered an inhibition at 5 µM in the test on A2780 [1] of 82%. Also, the half-maximal inhibitory concentration (IC50) on Tubulin (Bos taurus) worked out at 0.87 µM. For the same compound, the GI50 in the test on MCF7 [2] worked out at 0.45 µM.

Take `C=CC[C@@H](CC/C(C)=C/C=C/CC/C=C\[C@@H]1CSC([C@@H]2C[C@@H]2C)=N1)OCOC`: in the test with A2780 [1], 5 µM produced 81% inhibition. The IC50 against Tubulin (Bos taurus) worked out at 0.64 µM. The compound further came in with a concentration for 50% growth inhibition (GI50) in the test with MCF7 [2] of 0.22 µM.

Turning to `C/C=C\[C@@H]1CSC([C@@H]2C[C@@H]2C)=N1`, the NA entry in the test on A2780 [16] and in the test with A2780 [17] was “inactive” in each case.
